# Bioassay records as filed in PubChem BioAssay.
# The list is not random: actives were taken first. Their share in the collection is about 1.1%.
# G6PDH CS: counter-screen for G6PDH assay hits: L. mesenteroides G6PDH inhibition | Purified L. mesenteroides G6PDH, diaphorase/resazurin coupled fluorescence, 45 min | inhibition, % at 5 µM | 200,000 compounds, 0.12% hits; in the data active = inhibition above about 50%
# PMI act satM6P: activators of human phosphomannose isomerase at near-saturating mannose 6-phosphate | coupled PMI enzyme assay, resazurin fluorescence, 20 min; active compounds read high; 1 = untreated enzyme, 0 = substrate-free blank | activation factor at 20 µM | 190,000 compounds, 0.34% hits | AID 1216;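 active = activation factor of 2 or more at 20 µM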
# Target sequence (P34949 whole entry, looked up): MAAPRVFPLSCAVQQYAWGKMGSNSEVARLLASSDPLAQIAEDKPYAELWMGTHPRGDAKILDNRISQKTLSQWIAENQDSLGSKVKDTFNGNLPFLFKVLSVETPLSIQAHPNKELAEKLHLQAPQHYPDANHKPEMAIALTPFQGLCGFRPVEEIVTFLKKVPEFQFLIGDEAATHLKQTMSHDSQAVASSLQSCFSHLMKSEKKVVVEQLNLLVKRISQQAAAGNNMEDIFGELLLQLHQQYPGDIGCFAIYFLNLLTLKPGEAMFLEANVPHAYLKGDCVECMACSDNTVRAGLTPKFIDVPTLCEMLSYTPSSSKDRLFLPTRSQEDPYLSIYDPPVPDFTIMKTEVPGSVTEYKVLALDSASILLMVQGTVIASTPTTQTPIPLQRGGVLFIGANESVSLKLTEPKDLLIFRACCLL
#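 Material: human phosphomannose isomerase with PGI, G6PDH, diaphorase coupling enzymes / Reagent: Man-6-P substrate 1.0 mM / Dosing: single compound dose of 20 µM, 1% DMSO final / Incubation: enzyme reaction with compound 20 min at room temperature / Signal: resorufin fluorescence (Ex 544/Em 590 nm) from resazurin via diaphorase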
# Diaph act CS: diaphorase activation or chemical reduction counter-screen; Diaphorase/resazurin coupled assay, resorufin fluorescence, 16 min; active compounds read high; 1 = vehicle wells, 0 = NADH-free wells; activation factor at 20 µM; 190,000 compounds, 0.005% hits; AID 1229;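 active = diaphorase activity raised at least twofold by the compound at 20 µM; inactive = activation factor below 2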
#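 Assay system: bacterial diaphorase enzyme (C. kluyveri) / Input: enzyme 0.07 U/mL final / Medium: 50 mM HEPES pH 7.4 with 4.542 mM MgCl2, 0.005% Tween 20 / Doses: single compound dose of 20 µM, 1% DMSO final / Incubation: 16 min enzyme reaction, ambient temperature / Signal: fluorescence, excitation 544 nm and emission 590 nm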
# PMI activator: activators of human phosphomannose isomerase; P34949; purified human PMI, coupled resazurin fluorescence, 20 min; active compounds read high; 1 = vehicle control, 0 substrate-free wells; activation factor at 20 µM; 190,000 compounds, 0.005% hits;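 active = activation factor of 2 or more at 20 µM, relative to plate controls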
# Diaph inh CS: diaphorase inhibition or chemical oxidation counter-screen | 190,000 compounds, 0.69% hits | diaphorase resazurin-to-resorufin fluorescence, NADH, 16 min; bacterial (C. kluyveri) enzyme, not human | inhibition, % at 20 µM;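 active = primary screen inhibition at 20 µM above a set limit, cut at about 50% in these data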;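 note: plate controls were DMSO with full reaction for no effect and wells lacking NADH for full effect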
#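 Test system: bacterial diaphorase enzyme (C. kluyveri); Quantity: 0.14 U/mL diaphorase, enzyme working solution; Times: reaction incubation of 16 min at room temperature; Measured by: fluorescence of resorufin formed from resazurin, Ex 544/Em 590 nm; Benchmarks: positive control minus NADH, DMSO neutral control.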
# * marks the source's active call; other numbers are inactive results; . = no result given.
SMILES,G6PDH CS,PMI act satM6P,Diaph act CS,PMI activator,Diaph inh CS
COc1cc(C#N)c(N=C(SCC#N)N2CCOCC2)cc1OC,2,0.8,0.8,0.9,17
Cc1cc(O)c(/C=N/Nc2ccc(F)cc2)c(=O)o1,-1,2.3*,0.5,1.7,48
OCCC1CN(Cc2nc3ccccc3s2)CCN1CCc1ccccc1 (stereo unspecified),2,1,0.9,1,8
Cc1ccc(-n2c(=O)[nH]c3c(oc4ccccc43)c2=O)cc1,7,1,0.8,1,20
Nc1nonc1-c1nc2ccccc2n1CC(=O)O,0,1,0.9,1,8
O=C(CSc1nnc(-c2ccco2)c(-c2ccco2)n1)c1ccccc1,29,.,.,.,.
COc1ccc(-n2c(N)c(C(=O)NCc3ccco3)c3nc4ccccc4nc32)cc1,1,0.6,0.5,0.9,54*
COCCNC(=O)C/C(C)=N/NC(=O)C(=O)NC1CCCCC1,8,1,1.1,1.1,-10
S=C(Nc1ccc(N2CCOCC2)cc1)Nc1ccc2nc(-c3ccco3)c(-c3ccco3)nc2c1,40,1.5,0.4,1.2,64*
C/C(=N\Nc1ccc(Cl)c(Cl)c1)c1ccc(-n2ccnc2)cc1,-6,2.6*,0.9,1.7,5
Cc1cc(C)c2nc(NNC(=O)c3cc(=O)c4ccccc4o3)sc2c1,16,0.7,0.3,0.8,67*
CSc1ccc(/C=N/Nc2ccc(Cl)c(C(=O)O)c2)cc1,4,2.4*,0.9,1.7,9
Cc1ccc(C)c(NS(=O)(=O)c2cc(C(N)=O)ccc2C)c1,8,1,1.1,0.6,-9
C=CCn1c(=O)[nH]c2cc(C(=O)N3CC=C(c4ccccc4)CC3)ccc2c1=O,6,0.9,0.7,0.9,29
C=CC[n+]1ccc(/C=C2\C=Cc3cc(C)ccc3N2CC)c2ccccc21,26,0.4,0.7,0.4,35
CCOc1cc(/C=N/Nc2nc(Nc3ccccc3)nc(N3CCCCC3)n2)ccc1OCC(=O)O,-2,1.1,0.9,1.1,7
CCn1c(C)c(C(C)=O)c(NCc2ccccc2)nc1=S,8,0.9,0.5,0.9,52*
Cc1ccc(-n2c(-c3ccccc3)c[n+]3c2CCC3)cc1,5,1,0.2,1,79*
Cc1ccccc1C(=O)NNC(=O)CSc1nc(-c2ccccc2)cc(=O)[nH]1,-3,1.1,0.9,1.1,9
COc1ccc(CCN(C)Cc2ccc(OC)c(OCc3ccccc3)c2)cc1OC,3,1.1,0.9,0.8,13
C/C(N)=C(/C#N)C(=O)CSc1nc2ccccc2c(=O)n1-c1ccc(C)c(Cl)c1,-3,1,0.8,0.9,16
Nc1c(C(=O)O)sc2nc(-c3ccccc3)c3c(c12)CCCC3,-8,2.2*,0.9,1.5,15
O=C1Nc2cc(S(=O)(=O)N3CCCC3)ccc2N2CCCC12 (stereo unspecified),10,2*,1,1.3,-4
O=C(CSc1nc(-c2ccccc2)cs1)NCCN1C(=O)CSC1=O,-2,0.9,0.9,1,13
COc1ccc(C2CC(=O)N3CN(c4ccc(C)c(Cl)c4)CSC3=C2C#N)cc1 (stereo unspecified),14,0.8,0.5,1,50*
SMILES,G6PDH CS,PMI act satM6P,Diaph act CS,PMI activator,Diaph inh CS
S=C(Nc1ccc2nc(-c3ccccn3)c(-c3ccccn3)nc2c1)N1CCCCC1,50*,.,.,.,.
COCCN=c1scc(-c2cccs2)n1/N=C/c1ccc(O)c(O)c1O,-7,0.5,0.3,0.3,69*
N#Cc1c(NC(=O)CSc2nnc(-c3ccco3)n2-c2ccccc2)sc2c1CCC2,5,1.1,1,1,0
O=C(CSc1nnc(CCCN2C(=O)c3cccc4cccc(c34)C2=O)n1-c1ccccc1)NCCCN1CCOCC1,1,0.8,0.5,0.9,55*
Cc1ccc(S(=O)(=O)N=Nc2c(O)[nH]c3ccccc23)cc1,-12,2.4*,1.2,2.2*,-19
FC(F)Oc1ccc(NC(=S)NNc2ccnc3cc(Cl)ccc23)cc1,8,1.1,0.9,1.1,8
COCCNCC(=O)Nc1ccc(OC(F)(F)F)cc1,3,1.1,0.9,1,15
CCc1cc2cc(C)cc(C)c2[nH]c1=S,2,2.9*,1,1.8,-2
COC(=O)c1ccc(S(=O)(=O)N2CCCCCC2)cc1,0,0.9,0.8,1,16
O=C(Nc1ccc2nc(-c3ccco3)c(-c3ccco3)nc2c1)N1CCN(c2ccccn2)CC1,24,0.6,0.3,1,70*
O=[N+]([O-])c1c(NCCCO)cc(Sc2nc3ccccc3s2)c2nonc12,51*,0.6,0.3,0.3,71*
Nc1[nH]n2c(=O)cc(-c3ccccc3)nc2c1N=Nc1ccccc1,5,1,0.3,0.7,67*
O=C(O)COc1ccccc1C(Nc1ccccn1)c1cc(Cl)c2cccnc2c1O (stereo unspecified),17,0.9,0.5,0.9,51*
COc1ccc(C(NC(C)=O)c2cc(Cl)c3cccnc3c2O)cc1OC (stereo unspecified),10,0.4,0.3,0.6,66*
Cc1c(Cl)cn2c(=O)cc(CN3CCN(c4ccc(F)cc4)CC3)nc2c1Cl,9,0.8,1,1,0
O=C(COc1ccccc1O)N1CCN(C(=O)c2ccco2)CC1,6,1,0.9,1,7
Cc1ccc(C(=O)O)cc1-c1ccc(/C=C2/NC(=O)N(c3ccccc3)C2=O)o1,9,1.5,0.6,1.2,40
Cc1ccc(N/N=C(\Cc2nc3ccccc3[nH]2)c2ccccc2)cc1,-15,2.2*,0.9,1.5,7
CN(Cc1nc(Cc2ccccc2F)no1)CC1(N2CCOCC2)CCCCC1,17,1,1.1,0.9,-9
Cc1cc(-c2csc3nc[nH]c(=S)c23)cc(C)c1C,-3,1.1,0.4,1,56*
COc1cc2[nH]c(=S)nc(NCC3CCCO3)c2cc1OC (stereo unspecified),2,1,0.7,1,26
O=C(COc1ccc(Cl)cc1Cl)Nn1c(=S)[nH]c2ncccc2c1=O,-22,0.8,0.5,0.9,50*
c1ccc(-c2nnc(CSc3ccc4c(c3)OCCO4)o2)cc1,4,1,0.4,0.9,59*
